Source: ChEMBL document CHEMBL1137412, “Molecular tongs containing amino acid mimetic fragments: new inhibitors of wild-type and mutated HIV-1 protease dimerization” (J Med Chem, 2006)

Experiments:
[1] = target: Human immunodeficiency virus type 1 protease (Human immunodeficiency virus 1, UniProt Q72874, G48V/L90M); test: Inhibition of dimerization of HIV1 protease G48V/L90M mutant
Outline: (§1)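 Recombinant HIV-1 protease (wild-type or mutant) assayed fluorometrically with substrate DABCYL-γ-abu-Ser-Gln-Asn-Tyr-Pro-Ile-Val-Gln-EDANS (emission 490 nm). Conditions: 100 mM sodium acetate, 1 mM EDTA, 1 M NaCl, pH 4.7, 30 °C, 3% v/v DMSO final. Typically 7.5 nM enzyme and 5.2 µM substrate.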

[2] = target: T1, Human immunodeficiency virus type 1 protease (Human immunodeficiency virus 1, UniProt Q72874); test: Inhibition of dimerization of HIV1 protease […] mutant; outline: as §1
[3] = target: T1, Human immunodeficiency virus type 1 protease; test: Inhibition of dimerization of HIV1 protease MDR-HM mutant; outline: as §1
[4] = target: Human immunodeficiency virus type 1 protease (Human immunodeficiency virus 1, UniProt Q72874, V82A); test: Inhibition of dimerization of HIV1 protease V82A mutant; outline: as §1
[5] = target: T1, Human immunodeficiency virus type 1 protease; test: Inhibition of wild type HIV1 protease dimerization; outline: as §1
[6] = target: Human immunodeficiency virus type 1 protease (Human immunodeficiency virus 1, UniProt Q72874, D30N); test: Inhibition of dimerization of HIV1 protease D30N mutant; outline: as §1
[7] = target: T1, Human immunodeficiency virus type 1 protease; test: Inhibition of dimerization of HIV1 protease ANAM-11 mutant; outline: as §1
[8] = Stability in presence of 20% fetal calf serum; assay type: ADME; settings: cattle
Outline: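 Compound incubated in RPMI medium containing 20% fetal calf serum at 37 °C for up to 2 days. Incubation stopped with ethanol, mixture chilled to 4 °C and centrifuged, and clear supernatant analysed by RP-HPLC. Half-life from least-squares linear regression of log[I] versus time, using at least five points.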

[9] = target: Human immunodeficiency virus type 1 protease (Human immunodeficiency virus 1) (UniProt Q72874); test: Inhibition of wild type HIV1 protease dimerization at 5 uM
[10] = target: Human immunodeficiency virus type 1 protease (Human immunodeficiency virus 1) (UniProt Q72874); test: Inhibition of wild type HIV1 protease at 5 uM
Outline: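 Recombinant wild-type HIV-1 protease (7.5 nM) was run with fluorogenic substrate DABCYL-γ-abu-Ser-Gln-Asn-Tyr-Pro-Ile-Val-Gln-EDANS (5.2 µM) in 100 mM sodium acetate, 1 mM EDTA, 1 M NaCl, pH 4.7, 30 °C. DMSO was kept at 3% v/v final. Emission was read at 490 nm. Percent inhibition was measured at 5 µM compound.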

[11] = target: T1, Human immunodeficiency virus type 1 protease; test: Inhibition of wild type HIV1 protease; outline: as §1

## COC(=O)[C@@H](NC(=O)[C@@H](CC(C)C)NC(=O)[C@@H](NC(=O)CCCOc1ccc2ccc(OCCCC(=O)NC(C(=O)Nc3cccn(CC(N)=O)c3=O)C(C)C)cc2c1)C(C)C)C(C)C (some centres undefined)
[1]
  Ki: 500 nM
[2]
  Ki: 100 nM
[3]
  Ki: 4800 nM
[4]
  Ki: 240 nM
[5]
  Ki: 400 nM
[6]
  Ki: 500 nM
[7]
  Ki: 200 nM

## COC(=O)[C@@H](NC(=O)[C@H](CC(C)C)NC(=O)[C@@H](NC(=O)CCCOc1ccc2ccc(OCCCC(=O)N[C@H](C(=O)NNC(=O)c3cc(NC(C)=O)ccc3OC)C(C)C)cc2c1)C(C)C)C(C)C
[5]
  Ki: 200 nM

## COC(=O)[C@@H](NC(=O)[C@H](CC(C)C)NC(=O)[C@@H](NC(=O)CCCOc1ccc2ccc(OCCCC(=O)N[C@H](C(=O)N[C@@H](CC(C)C)C(=O)N[C@H](C(=O)OC)C(C)C)C(C)C)cc2c1)C(C)C)C(C)C
[8]
  half-life: 28 h

## COC(=O)[C@@H](NC(=O)[C@H](CC(C)C)NC(=O)[C@@H](NC(=O)CCCOc1ccc2ccc(OCCCC(=O)NNC(=O)c3cc(N)ccc3OC)cc2c1)C(C)C)C(C)C
[9]
  inhibition: 28%
[10]
  inhibition: 28%

## COC(=O)[C@@H](NC(=O)[C@@H](CC(C)C)NC(=O)[C@@H](NC(=O)CCCOc1ccc2ccc(OCCCC(=O)Nc3ccc(C)n(CC(=O)Nc4ccc(C)n(CC(=O)OC(C)(C)C)c4=O)c3=O)cc2c1)C(C)C)C(C)C
[11]
  Ki: 8400 nM

## COC(=O)[C@@H](NC(=O)[C@H](CC(C)C)NC(=O)[C@@H](NC(=O)CCCOc1ccc2ccc(OCCCC(=O)N[C@H](C(=O)Nc3cccn(CC(N)=O)c3=O)C(C)C)cc2c1)C(C)C)C(C)C
[8]
  half-life: 41 h

## CC[C@H](C)[C@H](NC(=O)Cn1c(C)ccc(NC(=O)CCCOc2ccc3ccc(OCCCC(=O)N[C@H](C(=O)N[C@H](CC(C)C)C(=O)N[C@H](C(=O)OC)C(C)C)C(C)C)cc3c2)c1=O)C(=O)N[C@H](C(N)=O)[C@@H](C)O
[11]
  Ki: 9700 nM
